For orientation: pKi means the negative decadic logarithm of the Ki, by convention in mol/L. Broadly, the AUC is the area under the concentration-time curve, a measure of exposure. A word on the Cmax: it is the maximum level reached in the sampled fluid or tissue. For orientation: ED50 means the midpoint of the dose-response relation. One may read the pIC50 as the IC50 on a negative log10 scale, so that one unit is a factor of ten.

Data set [1] addresses T1, C-X-C chemokine receptor type 2 (Homo sapiens, UniProt P25025).
T1 sequence (P25025 whole entry): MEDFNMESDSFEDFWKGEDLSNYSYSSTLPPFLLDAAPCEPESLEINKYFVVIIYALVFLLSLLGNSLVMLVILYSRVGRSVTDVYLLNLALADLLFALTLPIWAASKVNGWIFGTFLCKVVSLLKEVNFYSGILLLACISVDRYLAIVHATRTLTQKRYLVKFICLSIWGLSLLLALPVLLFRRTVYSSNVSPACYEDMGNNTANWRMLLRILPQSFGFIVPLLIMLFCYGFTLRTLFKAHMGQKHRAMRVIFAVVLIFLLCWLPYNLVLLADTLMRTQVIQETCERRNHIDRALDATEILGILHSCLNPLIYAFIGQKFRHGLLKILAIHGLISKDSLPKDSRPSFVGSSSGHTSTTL
Description: Displacement of [125I]IL8 from human CXCR2 expressed in CHO cells by SPA. The format is cell-based. A general note: Displacement assays read how much labelled ligand stays bound in the presence of the test substance.

For data set [2], the target named is T2, C-X-C chemokine receptor type 1 (Homo sapiens, UniProt P25024).
T2 sequence (P25024 whole entry): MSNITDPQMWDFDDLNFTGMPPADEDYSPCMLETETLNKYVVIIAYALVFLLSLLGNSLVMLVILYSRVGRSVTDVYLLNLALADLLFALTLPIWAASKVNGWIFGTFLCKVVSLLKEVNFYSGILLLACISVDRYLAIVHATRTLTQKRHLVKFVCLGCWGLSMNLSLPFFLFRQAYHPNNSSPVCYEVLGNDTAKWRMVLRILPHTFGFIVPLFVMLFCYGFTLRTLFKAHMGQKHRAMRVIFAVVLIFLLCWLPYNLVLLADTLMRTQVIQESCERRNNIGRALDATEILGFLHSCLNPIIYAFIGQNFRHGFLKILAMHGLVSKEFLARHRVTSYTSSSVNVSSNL
Description: Displacement of [125I]IL8 from human CXCR1 expressed in CHO cells by SPA. The format is cell-based.

Data set [3] is described as follows: AUC in rat at 10 mg/kg, po after 6 hrs. The format is ADME, organism-based. Set-up: time < 6 hr, dose 10 mg/kg, route oral. The conditions noted are these: plasma.
The nature of data set [4]: Cmax in monkey at 3 mg/kg, po after 48 hrs. Details: dose 3 mg/kg, route oral. The note with it: rhesus monkey, in vivo. The format is ADME, organism-based, Macaca mulatta.
The species named for a further data set is Mus musculus. Description: Antiinflammatory activity against mouse model of cigarette smoke-induced neutrophilic inflammation. It counts as functional.
The nature of data set [5]: AUC in dog at 2 mg/kg, po after 48 hrs. The conditions noted are these: plasma. Details: time < 48 hr, dose 2 mg/kg, route oral. It counts as ADME, organism-based, Canis lupus familiaris.
For the next data set, the species on record is Rattus norvegicus. Put plainly: Antiinflammatory activity against rat model of lipopolysaccharide-induced pulmonary inflammation. It counts as functional.
Data set [6] is described as follows: AUC in mouse at 25 mg/kg, po after 7 hrs. The format is ADME, organism-based. Details: time < 7 hr, dose 25 mg/kg, route oral. The conditions noted are these: plasma.
The nature of data set [7]: AUC in monkey at 3 mg/kg, po after 48 hrs. It counts as ADME, organism-based, Macaca mulatta. Set-up: time < 48 hr, dose 3 mg/kg, route oral. The conditions noted are these: rhesus monkey, plasma.
The test system of data set [8] is Neutrophil. Description: Inhibition of IL8-induced migration of human neutrophils by chemotaxis assay. It counts as functional, cell-based. Summed up: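 Human neutrophil migration stimulated with 3 nM IL-8; IC50 determined.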
The subject of data set [9] is Neutrophil. Description: Inhibition of GROalpha-induced migration of human neutrophils by chemotaxis assay. The format is functional, cell-based. Summed up: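 Human neutrophil migration stimulated with 30 nM Gro-α; IC50 determined.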
Data set [10] is described as follows: Cmax in mouse at 25 mg/kg, po after 7 hrs. It counts as ADME, organism-based. Set-up: dose 25 mg/kg, route oral. The note with it: in vivo.
Data set [11] is described as follows: Cmax in rat at 10 mg/kg, po after 6 hrs. It counts as ADME, organism-based. Set-up: dose 10 mg/kg, route oral. The note with it: in vivo.
Data set [12] is described as follows: Cmax in dog at 2 mg/kg, po after 48 hrs. It counts as ADME, organism-based, Canis lupus familiaris. Details: dose 2 mg/kg, route oral. The conditions noted are these: in vivo.

pIC50, pKi: −log10 of the molar value.

As to `CC[C@@H](Nc1c(Nc2cccc(C(=O)N(C)C)c2O)c(=O)c1=O)c1cc(CCCCN2CCOCC2)co1`, the values for the pKi in [1] and in data set [2] were 8.05 and 7.85, respectively.
In the case of `CC(C)c1coc([C@H](Nc2c(Nc3cccc(C(=O)N(C)C)c3O)c(=O)c2=O)C(F)(F)F)c1`, the pKi in [1] is 8.22; in data set [2] it was 7.80.
Turning to `CC[C@@H](Nc1c(Nc2cccc(C(=O)N(C)C)c2O)c(=O)c1=O)c1cc(C(C)(C)C)co1`, the pKi in data set [1] was 8.40; in data set [2], 8.00.
Regarding `CCc1coc([C@@H](CC)Nc2c(Nc3cccc(C(=O)N(C)C)c3O)c(=O)c2=O)c1`, the AUC at 6 h in data set [3] stood at 17.4 µM·h. In addition, the values for the pKi in [1] and in [2] were 9.00 and 8.15, respectively.
Regarding `CCCCc1coc([C@@H](CC)Nc2c(Nc3cccc(C(=O)N(C)C)c3O)c(=O)c2=O)c1`, the pKi was 8.70 in data set [1] and 7.47 in data set [2].
Turning to `CCc1ccoc1[C@@H](CC)Nc1c(Nc2cccc(C(=O)N(C)C)c2O)c(=O)c1=O`, the pKi in data set [1] was 7.60; in data set [2], 6.42.
Regarding `CCC(C)c1coc([C@@H](CC)Nc2c(Nc3cccc(C(=O)N(C)C)c3O)c(=O)c2=O)c1` (some centres undefined), the pKi is 9.22 in data set [1] and 8.12 in [2].
Turning to `CC(C)c1coc([C@H](Nc2c(Nc3cccc(C(=O)N(C)C)c3O)c(=O)c2=O)C(C)C)c1`, the pKi in data set [1] was 8.40; in data set [2], 7.96.
Turning to `CCC(CC)c1coc([C@@H](CC)Nc2c(Nc3cccc(C(=O)N(C)C)c3O)c(=O)c2=O)c1`, the pKi in [1] is 9.10; in data set [2], 7.52.
For `CC[C@@H](Nc1c(Nc2cccc(C(=O)N(C)C)c2O)c(=O)c1=O)c1ccc(C)s1`, in that order: 8.30 and 6.84.
For `CC[C@@H](Nc1c(Nc2cccc(C(=O)N(C)C)c2O)c(=O)c1=O)c1cc(C2CCCCC2)co1`, in that order: 8.40 and 6.55.
Consider `CC[C@@H](Nc1c(Nc2cccc(C(=O)N(C)C)c2O)c(=O)c1=O)c1cc(C)co1`, for which the AUC at 6 h in [3] was found to be 32.6 µM·h. Besides, the pKi is 8.40 in data set [1] and 8.05 in data set [2].
For the compound `CC(C)c1coc([C@@H](C)Nc2c(Nc3cccc(C(=O)N(C)C)c3O)c(=O)c2=O)c1`, the negative-log Ki (pKi) in data set [1] was 8.70; in data set [2] it was 7.30.
For the compound `CC[C@@H](Nc1c(Nc2cccc(C(=O)N(C)C)c2O)c(=O)c1=O)c1cc(C(C)C)co1`, the Cmax in data set [4] turned out to be 380 nM; in data set [10] it was 4.6 µM; in [11], 3.8 µM; in data set [12] it was 5.3 µM. For the same compound, the ED50 worked out at 1 mg/kg in the data set listed under Mus musculus and 0.9 mg/kg in the data set listed under Rattus norvegicus. The same compound registered an AUC at 6 h in data set [3] of 5.4 µM·h. Besides, the pIC50 is 8.89 in data set [1], 7.43 in the data set on Neutrophil [8], 8.14 in data set [2] and 9.30 in the data set on Neutrophil [9]. Also, the pKi in data set [1] is 9.00; in data set [2], 8.52. Further, the AUC at 48 h in data set [5] amounted to 7.1 µM·h; in data set [7], 4.2 µM·h. In data set [6], the AUC at 7 h was 4.6 µM·h.
As for `CC[C@@H](Nc1c(Nc2cccc(C(=O)N(C)C)c2O)c(=O)c1=O)c1cc(C)cs1`, the pKi is 8.30 in data set [1] and 7.62 in data set [2].
For `CC[C@@H](Nc1c(Nc2cccc(C(=O)N(C)C)c2O)c(=O)c1=O)c1cc(C2CCCC2)co1`, in that order: 8.52 and 7.28.
On to `CC[C@@H](Nc1c(Nc2cccc(C(=O)N(C)C)c2O)c(=O)c1=O)c1sccc1C`, for which the values for the pKi in [1] and in data set [2] were 8.00 and 6.91, respectively.
In the same order, the values of `CC(C)c1coc([C@H](Nc2c(Nc3cccc(C(=O)N(C)C)c3O)c(=O)c2=O)C(C)(C)C)c1` are 8.40 and 7.85.
For `CC(C)c1coc([C@H](Nc2c(Nc3cccc(C(=O)N(C)C)c3O)c(=O)c2=O)C2CC2)c1`, in that order: 8.52 and 8.00.

The record behind these values is ChEMBL document CHEMBL1139955, “C(4)-alkyl substituted furanyl cyclobutenediones as potent, orally bioavailable CXCR2 and CXCR1 receptor antagonists” (Bioorg Med Chem Lett, 2007).
